# From ChEMBL document CHEMBL3046951, “Volatile constituents from the leaves of Callicarpa japonica Thunb. and their antibacterial activities” (2004)
# Key:
# Format in all cases: functional
# [1] = system: Bacillus cereus; test: Antimicrobial activity against Bacillus cereus ATCC 11778 assessed as growth inhibition rate at 0.34 mg/l after 72 hr by spectrophotometry; conditions: ATCC 11778, 72 h, read-out: GI
# Summary of the method: (§1)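 Pure volatile compounds (purity >95%; one at 90%) were tested against B. cereus ATCC 11778. The strain was grown at 30 °C in nutrient broth for 24 h, then subcultured for 18 h. Optical density was read in a Bioscreen C every 24 h for 72 h, with 10% Tween 80 as the control.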
# [2] = system: Bacillus cereus; test: Antimicrobial activity against Bacillus cereus ATCC 11778 assessed as growth inhibition rate at 0.068 mg/l after 72 hr by spectrophotometry; conditions: ATCC 11778, 72 h, read-out: GI; summary of the method: as §1
# [3] = system: Bacillus cereus; test: Antimicrobial activity against Bacillus cereus ATCC 11778 assessed as growth inhibition rate at 0.017 mg/l after 72 hr by spectrophotometry; conditions: ATCC 11778, 72 h, read-out: GI; summary of the method: as §1
# [4] = system: Bacillus cereus; test: Antimicrobial activity against Bacillus cereus ATCC 11778 assessed as growth inhibition rate at 6.8 mg/l after 72 hr by spectrophotometry; conditions: ATCC 11778, 72 h, read-out: GI; summary of the method: as §1
# [5] = system: Bacillus cereus; test: Antimicrobial activity against Bacillus cereus ATCC 11778 assessed as growth inhibition rate at 0.68 mg/l after 72 hr by spectrophotometry; conditions: ATCC 11778, 72 h, read-out: GI; summary of the method: as §1
# [6] = system: Salmonella typhimurium; test: Antimicrobial activity against Salmonella enterica subsp. enterica serovar Typhimurium ATCC 14028 assessed as growth inhibition rate at 0.34 mg/l after 72 hr by spectrophotometry; conditions: ATCC 14028, 72 h, read-out: GI
# Summary of the method: (§2)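 Salmonella Typhimurium ATCC 14028 grown in nutrient broth at 30 °C, precultured 24 h, then subcultured 1:100 for 18 h before testing. Single volatile compounds (>95% pure) were added. OD was read every 24 h over 72 h in a Bioscreen C, with 10% Tween 80 as the comparison control.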
# [7] = system: Salmonella typhimurium; test: Antimicrobial activity against Salmonella enterica subsp. enterica serovar Typhimurium ATCC 14028 assessed as growth inhibition rate at 0.068 mg/l after 72 hr by spectrophotometry; conditions: ATCC 14028, 72 h, read-out: GI; summary of the method: as §2
# [8] = system: Salmonella typhimurium; test: Antimicrobial activity against Salmonella enterica subsp. enterica serovar Typhimurium ATCC 14028 assessed as growth inhibition rate at 0.017 mg/l after 72 hr by spectrophotometry; conditions: ATCC 14028, 72 h, read-out: GI; summary of the method: as §2
# [9] = system: Salmonella typhimurium; test: Antimicrobial activity against Salmonella enterica subsp. enterica serovar Typhimurium ATCC 14028 assessed as growth inhibition rate at 6.8 mg/l after 72 hr by spectrophotometry; conditions: ATCC 14028, 72 h, read-out: GI; summary of the method: as §2
# [10] = system: Salmonella typhimurium; test: Antimicrobial activity against Salmonella enterica subsp. enterica serovar Typhimurium ATCC 14028 assessed as growth inhibition rate at 0.68 mg/l after 72 hr by spectrophotometry; conditions: ATCC 14028, 72 h, read-out: GI; summary of the method: as §2
# [11] = system: Listeria monocytogenes; test: Antimicrobial activity against Listeria monocytogenes ATCC 19111 assessed as growth inhibition rate at 3.4 mg/l after 72 hr by spectrophotometry; conditions: ATCC 19111, 72 h, read-out: GI
# Summary of the method: (§3)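 L. monocytogenes was grown at 30 °C in tryptic soy broth, subcultured for 18 h, and exposed to pure volatile compounds (>95% purity). Growth was followed by Bioscreen C optical density every 24 h for 72 h against a 10% Tween 80 control.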
# [12] = system: Escherichia coli; test: Antimicrobial activity against Escherichia coli O157:H7 ATCC 43894 assessed as growth inhibition rate at 0.34 mg/l after 72 hr by spectrophotometry; conditions: O157:H7 ATCC 43894, 72 h, read-out: GI
# [13] = system: Escherichia coli; test: Antimicrobial activity against Escherichia coli O157:H7 ATCC 43894 assessed as growth inhibition rate at 0.068 mg/l after 72 hr by spectrophotometry; conditions: O157:H7 ATCC 43894, 72 h, read-out: GI
# [14] = system: Escherichia coli; test: Antimicrobial activity against Escherichia coli O157:H7 ATCC 43894 assessed as growth inhibition rate at 0.017 mg/l after 72 hr by spectrophotometry; conditions: O157:H7 ATCC 43894, 72 h, read-out: GI
# [15] = system: Escherichia coli; test: Antimicrobial activity against Escherichia coli O157:H7 ATCC 43894 assessed as growth inhibition rate at 6.8 mg/l after 72 hr by spectrophotometry; conditions: O157:H7 ATCC 43894, 72 h, read-out: GI
# [16] = system: Escherichia coli; test: Antimicrobial activity against Escherichia coli O157:H7 ATCC 43894 assessed as growth inhibition rate at 0.68 mg/l after 72 hr by spectrophotometry; conditions: O157:H7 ATCC 43894, 72 h, read-out: GI
# [17] = system: Staphylococcus aureus; test: Antimicrobial activity against Staphylococcus aureus ATCC 25923 assessed as growth inhibition rate at 0.34 mg/l after 72 hr by spectrophotometry; conditions: ATCC 25923, 72 h, read-out: GI
# [18] = system: Staphylococcus aureus; test: Antimicrobial activity against Staphylococcus aureus ATCC 25923 assessed as growth inhibition rate at 0.068 mg/l after 72 hr by spectrophotometry; conditions: ATCC 25923, 72 h, read-out: GI
# [19] = system: Staphylococcus aureus; test: Antimicrobial activity against Staphylococcus aureus ATCC 25923 assessed as growth inhibition rate at 0.017 mg/l after 72 hr by spectrophotometry; conditions: ATCC 25923, 72 h, read-out: GI
# [20] = system: Staphylococcus aureus; test: Antimicrobial activity against Staphylococcus aureus ATCC 25923 assessed as growth inhibition rate at 6.8 mg/l after 72 hr by spectrophotometry; conditions: ATCC 25923, 72 h, read-out: GI
# Summary of the method: (§4)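 Staphylococcus aureus ATCC 25923 grown at 37 °C in tryptic soy broth, using an 18 h subculture of a 24 h culture. Individual leaf-volatile compounds (>95% purity) were tested. Bioscreen C optical density was recorded every 24 h for 72 h and compared with a 10% Tween 80 control.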
# [21] = system: Staphylococcus aureus; test: Antimicrobial activity against Staphylococcus aureus ATCC 25923 assessed as growth inhibition rate at 0.68 mg/l after 72 hr by spectrophotometry; conditions: ATCC 25923, 72 h, read-out: GI; summary of the method: as §4
# [22] = system: Vibrio parahaemolyticus; test: Antimicrobial activity against Vibrio parahaemolyticus ATCC 33844 assessed as growth inhibition rate at 3.4 mg/l after 72 hr by spectrophotometry; conditions: ATCC 33844, 72 h, read-out: GI
# Summary of the method: (§5)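 Vibrio parahaemolyticus ATCC 33844 grown at 37 °C in tryptic soy broth with 3% (w/v) NaCl, using an 18 h subculture of a 24 h culture. Pure compounds (>95% purity) were tested. Bioscreen C optical density was read every 24 h for 72 h against a 10% Tween 80 control.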
# [23] = system: Salmonella typhimurium; test: Antimicrobial activity against Salmonella enterica subsp. enterica serovar Typhimurium ATCC 14028 assessed as growth inhibition rate at 3.4 mg/l after 72 hr by spectrophotometry; conditions: ATCC 14028, 72 h, read-out: GI; summary of the method: as §2
# [24] = system: Escherichia coli; test: Antimicrobial activity against Escherichia coli O157:H7 ATCC 43894 assessed as growth inhibition rate at 3.4 mg/l after 72 hr by spectrophotometry; conditions: O157:H7 ATCC 43894, 72 h, read-out: GI
# [25] = system: Staphylococcus aureus; test: Antimicrobial activity against Staphylococcus aureus ATCC 25923 assessed as growth inhibition rate at 3.4 mg/l after 72 hr by spectrophotometry; conditions: ATCC 25923, 72 h, read-out: GI; summary of the method: as §4
# [26] = system: Listeria monocytogenes; test: Antimicrobial activity against Listeria monocytogenes ATCC 19111 assessed as growth inhibition rate at 6.8 mg/l after 72 hr by spectrophotometry; conditions: ATCC 19111, 72 h, read-out: GI; summary of the method: as §3
# [27] = system: Listeria monocytogenes; test: Antimicrobial activity against Listeria monocytogenes ATCC 19111 assessed as growth inhibition rate at 0.68 mg/l after 72 hr by spectrophotometry; conditions: ATCC 19111, 72 h, read-out: GI; summary of the method: as §3
# [28] = system: Vibrio parahaemolyticus; test: Antimicrobial activity against Vibrio parahaemolyticus ATCC 33844 assessed as growth inhibition rate at 6.8 mg/l after 72 hr by spectrophotometry; conditions: ATCC 33844, 72 h, read-out: GI; summary of the method: as §5
# [29] = system: Vibrio parahaemolyticus; test: Antimicrobial activity against Vibrio parahaemolyticus ATCC 33844 assessed as growth inhibition rate at 0.68 mg/l after 72 hr by spectrophotometry; conditions: ATCC 33844, 72 h, read-out: GI; summary of the method: as §5
# [30] = system: Listeria monocytogenes; test: Antimicrobial activity against Listeria monocytogenes ATCC 19111 assessed as growth inhibition rate at 0.34 mg/l after 72 hr by spectrophotometry; conditions: ATCC 19111, 72 h, read-out: GI; summary of the method: as §3
# [31] = system: Listeria monocytogenes; test: Antimicrobial activity against Listeria monocytogenes ATCC 19111 assessed as growth inhibition rate at 0.068 mg/l after 72 hr by spectrophotometry; conditions: ATCC 19111, 72 h, read-out: GI; summary of the method: as §3
# [32] = system: Listeria monocytogenes; test: Antimicrobial activity against Listeria monocytogenes ATCC 19111 assessed as growth inhibition rate at 0.017 mg/l after 72 hr by spectrophotometry; conditions: ATCC 19111, 72 h, read-out: GI; summary of the method: as §3
# [33] = system: Vibrio parahaemolyticus; test: Antimicrobial activity against Vibrio parahaemolyticus ATCC 33844 assessed as growth inhibition rate at 0.34 mg/l after 72 hr by spectrophotometry; conditions: ATCC 33844, 72 h, read-out: GI
# [34] = system: Vibrio parahaemolyticus; test: Antimicrobial activity against Vibrio parahaemolyticus ATCC 33844 assessed as growth inhibition rate at 0.068 mg/l after 72 hr by spectrophotometry; conditions: ATCC 33844, 72 h, read-out: GI
# [35] = system: Vibrio parahaemolyticus; test: Antimicrobial activity against Vibrio parahaemolyticus ATCC 33844 assessed as growth inhibition rate at 0.017 mg/l after 72 hr by spectrophotometry; conditions: ATCC 33844, 72 h, read-out: GI
# [36] = system: Bacillus cereus; test: Antimicrobial activity against Bacillus cereus ATCC 11778 assessed as growth inhibition rate at 3.4 mg/l after 72 hr by spectrophotometry; conditions: ATCC 11778, 72 h, read-out: GI; summary of the method: as §1
smiles,measurement,setting,value
"CC/C=C/C=C/C=O [2,4-HEPTADIENAL]",inhibition of growth at 0.34 µg/mL,[1],1.8%
same,inhibition of growth at 0.068 µg/mL,[2],1.1%
same,inhibition of growth at 0.017 µg/mL,[3],0%
same,inhibition of growth at 6.8 µg/mL,[4],100%
same,inhibition of growth at 0.68 µg/mL,[5],11%
same,inhibition of growth at 0.34 µg/mL,[6],8.6%
same,inhibition of growth at 0.068 µg/mL,[7],8.8%
same,inhibition of growth at 0.017 µg/mL,[8],5.8%
same,inhibition of growth at 6.8 µg/mL,[9],88.6%
same,inhibition of growth at 0.68 µg/mL,[10],18.2%
same,inhibition of growth at 3.4 µg/mL,[11],34.5%
same,inhibition of growth at 0.34 µg/mL,[12],1.3%
same,inhibition of growth at 0.068 µg/mL,[13],0.5%
same,inhibition of growth at 0.017 µg/mL,[14],0.5%
same,inhibition of growth at 6.8 µg/mL,[15],27.5%
same,inhibition of growth at 0.68 µg/mL,[16],4.4%
same,inhibition of growth at 0.34 µg/mL,[17],2.8%
same,inhibition of growth at 0.068 µg/mL,[18],0%
same,inhibition of growth at 0.017 µg/mL,[19],0%
same,inhibition of growth at 6.8 µg/mL,[20],95.5%
same,inhibition of growth at 0.68 µg/mL,[21],4.9%
same,inhibition of growth at 3.4 µg/mL,[22],82.4%
same,inhibition of growth at 3.4 µg/mL,[23],57.8%
same,inhibition of growth at 3.4 µg/mL,[24],16.6%
same,inhibition of growth at 3.4 µg/mL,[25],80.9%
same,inhibition of growth at 6.8 µg/mL,[26],51.6%
same,inhibition of growth at 0.68 µg/mL,[27],5.9%
same,inhibition of growth at 6.8 µg/mL,[28],99%
same,inhibition of growth at 0.68 µg/mL,[29],11.4%
same,inhibition of growth at 0.34 µg/mL,[30],1.6%
same,inhibition of growth at 0.068 µg/mL,[31],0.8%
same,inhibition of growth at 0.017 µg/mL,[32],0.1%
same,inhibition of growth at 0.34 µg/mL,[33],6.1%
same,inhibition of growth at 0.068 µg/mL,[34],5.8%
same,inhibition of growth at 0.017 µg/mL,[35],5.6%
same,inhibition of growth at 3.4 µg/mL,[36],92.9%
